Screening results deposited in PubChem BioAssay by The Scripps Research Institute Molecular Screening Center.
An excerpt weighted towards active compounds, which were near 2.8% of everything screened.
PAFAH1B2 FP inh: inhibitors of human PAFAH1B2; recombinant PAFAH1B2, FP-rhodamine activity probe, fluorescence polarization; inhibition, % at 3.39 µM; 340,000 compounds, 1.2% hits;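 active means inhibition above the mean of all tested compounds plus 3 SD, cut at about 24% in these data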
Target sequence (P68402 whole entry, looked up): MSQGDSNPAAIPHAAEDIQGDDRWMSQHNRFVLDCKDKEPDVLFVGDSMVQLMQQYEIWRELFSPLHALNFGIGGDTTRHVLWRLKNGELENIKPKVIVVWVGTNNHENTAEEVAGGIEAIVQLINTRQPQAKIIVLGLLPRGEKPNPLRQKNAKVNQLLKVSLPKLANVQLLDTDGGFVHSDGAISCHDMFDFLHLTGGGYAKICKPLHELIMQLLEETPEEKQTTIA
PAFAH1B3 inh: inhibitors of human PAFAH1B3; Q15102; recombinant PAFAH1B3, FP-rhodamine probe, fluorescence polarization; inhibition, % at 3.39 µM; 340,000 compounds, 0.28% hits; AID 492972;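 active means inhibition above the screen-wide average of all tested compounds plus 3 SD, cut at about 25% in these data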
Target sequence (Q15102 whole entry, looked up): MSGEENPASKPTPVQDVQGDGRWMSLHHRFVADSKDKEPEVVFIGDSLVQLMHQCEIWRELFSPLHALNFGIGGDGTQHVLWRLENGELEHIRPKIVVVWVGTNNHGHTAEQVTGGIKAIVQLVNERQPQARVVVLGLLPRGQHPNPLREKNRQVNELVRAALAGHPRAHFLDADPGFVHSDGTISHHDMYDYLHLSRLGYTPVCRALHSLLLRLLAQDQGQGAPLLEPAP
mABHD4 FP: ABHD4 (mouse) inhibition, primary FP screen; inhibition, % at 8.92 µM; 370,000 compounds, 0.54% hits; purified mABHD4, FP-Rh probe fluorescence polarization;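 active means inhibition exceeding the mean over every tested compound plus 3 SD, cut at about 30% in these data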
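Assay system: mouse ABHD4 enzyme, wild type / Also added: fluorescent activity-based probe FP-Rh / Doses: single nominal dose of 8.92 µM, 0.89% DMSO final / Timing: 45 min compound pre-incubation plus 60 min probe step, 25 °C / Signal: FP readout, ex 525 nm / em 598 nm / Control set: S159A mutant/DMSO as 100%, compound-well median as 0%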
PAFAH2 inh: inhibitors of human PAFAH2; inhibition, % at 3.39 µM; 340,000 compounds, 0.99% hits; recombinant PAFAH2, FP-rhodamine activity probe, fluorescence polarization; AID 492956;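 active means inhibition above the mean over all tested compounds plus 3 SD, cut at about 30% in these data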;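 further: inhibitors block probe labeling of enzyme so polarization drops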
HTRA1 inh: HTRA1 (human) protease inhibition; inhibition, % at 5.96 µM; recombinant HTRA1, FP-rhodamine activity-based probe, fluorescence polarization; Q92743; 340,000 compounds, 0.5% hits; in the data active means inhibition above about 36%
pPAFAH inh: pPAFAH (human) enzyme inhibition; Q13093; recombinant pPAFAH, FP-rhodamine probe fluorescence polarization; inhibition, % at 3.39 µM; 330,000 compounds, 1.5% hits; AID 463082;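 active means inhibition above the mean inhibition across the screen plus 3 SD, cut at about 25% in these data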;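 further: inhibitors block binding of the rhodamine activity-based probe so polarization drops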
Each line names hits and unclear results; the compound was inactive in the other large screens.

CN1CCN(C(c2ccc(C(F)(F)F)cc2)c2cc(Cl)c3cccnc3c2O)CC1 (configuration not stated)	none (no result: PAFAH1B2 FP inh, PAFAH1B3 inh, PAFAH2 inh, HTRA1 inh)
CC1=Nc2ccccc2/C1=C\c1sc(Nc2ccc(C)cc2)nc1O	pPAFAH inh 27.6
S=C(NCCc1ccc(Cl)cc1)NC1CC1	PAFAH1B2 FP inh 42
O=C(Nc1cccc(-c2csc(Nc3ccccc3)n2)c1)c1cc([N+](=O)[O-])cc(C(F)(F)F)c1	PAFAH1B2 FP inh 28.1, PAFAH1B3 inh 27.2, pPAFAH inh 29.5
COC(=O)[C@]12C[C@H](CC(=O)NCCc3ccccc3OC)C(=O)N(Cc3ccc4c(c3)OCO4)C1=C[C@H](C(C)C)O[C@@H]2C1CC1	none (no result: PAFAH1B2 FP inh, PAFAH1B3 inh, PAFAH2 inh, HTRA1 inh, pPAFAH inh)
O=C(NC1CC1)C1CCN(S(=O)(=O)c2cc([N+](=O)[O-])ccc2Cl)CC1	pPAFAH inh 32
O=C(COc1coc(CN2CCc3ccccc32)cc1=O)NCCc1ccccc1	PAFAH1B2 FP inh 28
Cc1cccc(NS(=O)(=O)c2cccc(C(=O)N3CCCC3)c2)c1	pPAFAH inh 27
O=C1NC(=O)C2(N1)c1ccccc1-c1ccccc12	none (no result: pPAFAH inh)
O=S(=O)(c1ccc(F)cc1)n1cnc2ccccc21	PAFAH1B2 FP inh 26
CCN1CCCCC(NC(=O)c2ccc(F)c(F)c2)C1=O (configuration not stated)	none (no result: PAFAH1B2 FP inh, PAFAH1B3 inh, PAFAH2 inh, HTRA1 inh, pPAFAH inh)
CCCCC(=O)Nc1ncc(S(=O)(=O)c2ccc([N+](=O)[O-])cc2)s1	none
Cc1ccc(SCC(=O)N=C2NC(=O)CS2)cc1	PAFAH1B2 FP inh 26
CC(CCc1ccccc1)NS(=O)(=O)c1ccccc1F (configuration not stated)	PAFAH1B2 FP inh 29
CCN(CC)c1ccc2cc(NC(=O)CCC(=O)O)c(=O)oc2c1	mABHD4 FP 58
N#CC1(NC(=O)COC(=O)c2cc(O)c3ccccc3c2O)CCCCC1	PAFAH1B3 inh 50 (no result: mABHD4 FP)
O=C(Cc1ccc(Cl)cc1)NNC1CC(=O)N(c2ccc3ccccc3c2)C1=O (configuration not stated)	PAFAH1B2 FP inh 25
O=C(NN1C(=O)c2cc(Br)ccc2NC1c1cc(Br)cc(Br)c1O)c1ccncc1 (configuration not stated)	pPAFAH inh 30
COc1ccc(S[C@]2(C(=O)N3CCCC3)CC(=O)N(P(=O)(OC)OC)[C@@H]2c2ccc(OC)cc2)cc1	none (no result: PAFAH1B2 FP inh, PAFAH1B3 inh, PAFAH2 inh, HTRA1 inh, pPAFAH inh)
CC(C)=C1CCC(C)CC1=NNC(N)=S (configuration not stated)	PAFAH1B2 FP inh 27 (no result: pPAFAH inh)
CCOC(=O)c1c(-c2ccc(C)o2)csc1NC(=O)CSc1nncs1	pPAFAH inh 24.9
COc1cc(/C=N\Nc2nc3ccccc3[nH]2)cc(OC)c1OC	none
CCC(CC)COC(=O)C1=C(C)NC(=O)NC1c1ccc(N(C)C)cc1 (configuration not stated)	PAFAH1B2 FP inh 28
Cc1cc(N2CCN(C(=O)OC(C)(C)C)C[C@H]2C)ccc1N1CCN(Cc2ccccc2)[C@@H](C)C1	none (no result: PAFAH1B2 FP inh, PAFAH1B3 inh, PAFAH2 inh, HTRA1 inh, pPAFAH inh)
Cc1cc2c(cc1S(=O)(=O)NCC(C)c1ccccc1)n(C)c(=O)c(=O)n2C (configuration not stated)	PAFAH1B2 FP inh 26
CS(=O)(=O)C1=NSC2=NC(=O)/C(=C\c3cccn3-c3ccc(Cl)cc3)C(=N)N21	PAFAH1B2 FP inh 64
CCc1cccc2c(C(C)c3ccccc3O)c[nH]c12 (configuration not stated)	none (no result: PAFAH1B2 FP inh, PAFAH1B3 inh, PAFAH2 inh, HTRA1 inh, pPAFAH inh)
CCOc1cc(C=O)ccc1OCCSc1ccc(Cl)cc1	PAFAH1B2 FP inh 54.1
CC(C)(C)c1ccc(/C=N/OCC(=O)NCc2ccccc2)cc1	none
CC(=O)Nc1ccc2nc3c(=O)n(C)c(=O)n(C)c3nc2c1	pPAFAH inh 30
COc1ccc(NS(=O)(=O)c2cccc(C(=O)N3CCCC(C)C3)c2)cc1 (configuration not stated)	pPAFAH inh 25
CC(C)c1ccc(NS(=O)(=O)c2ccc3[nH]cc(C(=O)N4CCC(C(N)=O)CC4)c(=O)c3c2)cc1	pPAFAH inh 69.6
CC(C)(C)c1cc(CCC(=O)NCCc2ccccn2)cc(C(C)(C)C)c1O	none
O=S(=O)(/N=C(/NS(=O)(=O)c1ccccc1)c1ccccc1)c1ccccc1	PAFAH1B2 FP inh 28
CCOC(=O)c1cc2c(N)c(C(=O)c3ccc(Br)cc3)sc2[nH]c1=O	PAFAH1B2 FP inh 32.0, PAFAH2 inh 31.8
